Results from ChEMBL document CHEMBL4145468, “Synthesis and biological evaluation of new steroidal pyridines as potential anti-prostate cancer agents” (Eur J Med Chem, 2018).
Calls of active or inactive are those of the source. No cut-off for these calls is given here.

How the values were obtained:
PC-3 [1] = assay: Antiproliferative activity against human PC3 cells after 72 hrs by MTT assay; assay type: functional, cell-based; conditions: PC-3, 72 h
In short: (§1)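 Exponentially growing cells, 4×10^3/well, attached 24 h, then medium replaced with fresh medium holding graded compound concentrations for 72 h. MTT (5 mg/mL stock) added for 4 h, formazan dissolved in DMSO, absorbance at 570 nm; IC50 calculated from dose-response data.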

ECa-109 cell line = assay: Antiproliferative activity against human EC109 cells after 72 hrs by MTT assay; assay type: functional, cell-based; conditions: ECa-109, 72 h; in short: as §1
MGC-803 = assay: Antiproliferative activity against human MGC803 cells after 72 hrs by MTT assay; assay type: functional, cell-based; conditions: MGC-803, 72 h; in short: as §1
GES1 = assay: Antiproliferative activity against human GES-1 cells after 72 hrs by MTT assay; assay type: cell-based; conditions: GES1, 72 h; in short: as §1
LNCaP = assay: Antiproliferative activity against human LNCAP cells after 72 hrs by MTT assay; assay type: functional, cell-based; in short: as §1
PC-3 [2] = assay: Inhibition of colony formation in human PC3 cells at 0.5 to 2 uM after 7 days by crystal violet staining-based assay; assay type: functional, cell-based
In short: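 About 2000 PC-3 cells/well seeded, after 24 h medium replaced with compound-containing medium for 7 days. Colonies PBS-washed, fixed in 4% paraformaldehyde 30 min, crystal violet stained 30 min, destained with PBS before evaluation. Repeated three times.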

PC-3 [3] = assay: Cell cycle arrest in human PC3 cells assessed as accumulation of cells at G1 phase at 0.5 uM after 48 hrs by RNase/propidium iodide staining-based flow cytometric analysis (reference value: 61.95%); assay type: functional
PC-3 [4] = assay: Cell cycle arrest in human PC3 cells assessed as accumulation of cells at G2 phase at 0.5 uM after 48 hrs by RNase/propidium iodide staining-based flow cytometric analysis (reference value: 7.17%); assay type: functional
PC-3 [5] = assay: Cell cycle arrest in human PC3 cells assessed as accumulation of cells at S phase at 0.5 uM after 48 hrs by RNase/propidium iodide staining-based flow cytometric analysis (reference value: 30.89%); assay type: functional
PC-3 [6] = assay: Cell cycle arrest in human PC3 cells assessed as accumulation of cells at G1 phase at 1 uM after 48 hrs by RNase/propidium iodide staining-based flow cytometric analysis (reference value: 61.95%); assay type: functional
PC-3 [7] = assay: Cell cycle arrest in human PC3 cells assessed as accumulation of cells at G2 phase at 1 uM after 48 hrs by RNase/propidium iodide staining-based flow cytometric analysis (reference value: 7.17%); assay type: functional
PC-3 [8] = assay: Cell cycle arrest in human PC3 cells assessed as accumulation of cells at S phase at 1 uM after 48 hrs by RNase/propidium iodide staining-based flow cytometric analysis (reference value: 30.89%); assay type: functional
PC-3 [9] = assay: Cell cycle arrest in human PC3 cells assessed as accumulation of cells at G1 phase at 2 uM after 48 hrs by RNase/propidium iodide staining-based flow cytometric analysis (reference value: 61.95%); assay type: functional
PC-3 [10] = assay: Cell cycle arrest in human PC3 cells assessed as accumulation of cells at G2 phase at 2 uM after 48 hrs by RNase/propidium iodide staining-based flow cytometric analysis (reference value: 7.17%); assay type: functional
PC-3 [11] = assay: Cell cycle arrest in human PC3 cells assessed as accumulation of cells at S phase at 2 uM after 48 hrs by RNase/propidium iodide staining-based flow cytometric analysis (reference value: 30.89%); assay type: functional
PC-3 [12] = assay: Antimigratory activity in human PC3 cells after 48 hrs by wound-healing assay; assay type: functional, cell-based
In short: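 PC-3 cells seeded at 3×10^5/well, grown to 80–90% confluence, monolayer scratched with pipette tip, washed, then exposed to compound (0, 0.5, 1.0, 2.0 μM) for 48 h. Wound photographed by inverted microscopy. At least three experiments.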

PC-3 [13] = assay: Anti-invasive activity in human PC3 cells after 48 hrs by matrigel-coated transwell assay; assay type: functional, cell-based
PC-3 [14] = assay: Antimigratory activity in human PC3 cells assessed as increase in E-cadherin at 0.5 to 2 uM after 48 hrs by Western blot analysis; assay type: functional, cell-based
In short: (§2)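 PC-3 cells treated 48 h with compound at several concentrations, lysed in NP-40/SDS/deoxycholate buffer with PMSF. Equal lysate amounts resolved by SDS-PAGE, transferred to nitrocellulose, blocked in 5% milk 2 h, primary antibody overnight at 4 °C, HRP secondary, ECL detection; GAPDH as loading control.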

PC-3 [15] = assay: Antimigratory activity in human PC3 cells assessed as increase in occludin at 0.5 to 2 uM after 48 hrs by Western blot analysis; assay type: functional, cell-based; in short: as §2
PC-3 [16] = assay: Antimigratory activity in human PC3 cells assessed as decrease in N-Cadherin at 0.5 to 2 uM after 48 hrs by Western blot analysis; assay type: functional, cell-based; in short: as §2
PC-3 [17] = assay: Antimigratory activity in human PC3 cells assessed as decrease in vimentin at 0.5 to 2 uM after 48 hrs by Western blot analysis; assay type: functional, cell-based; in short: as §2
PC-3 [18] = assay: Induction of apoptosis in human PC3 cells assessed as cell rounding at 0.5 to 2 uM after 48 hrs by Hoechst 33258 staining-based fluorescence microscopic analysis; assay type: functional
In short: (§3)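 PC-3 cells, 3×10^5/well, grown 48 h, then treated with compound at varying concentrations 48 h. Methanol-fixed ~20 min, stained with 5 ug/mL Hoechst-33258 in PBS with 0.5% Triton X-100 in dark ≥30 min; nuclear condensation/fragmentation scored by UV fluorescence microscopy.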

PC-3 [19] = assay: Induction of apoptosis in human PC3 cells assessed as chromatin shrinkage at 0.5 to 2 uM after 48 hrs by Hoechst 33258 staining-based fluorescence microscopic analysis; assay type: functional, cell-based; in short: as §3
PC-3 [20] = assay: Induction of apoptosis in human PC3 cells assessed as formation of apoptotic bodies at 0.5 to 2 uM after 48 hrs by Hoechst 33258 staining-based fluorescence microscopic analysis; assay type: functional, cell-based; in short: as §3
PC-3 [21] = assay: Induction of apoptosis in human PC3 cells assessed as viable cells at 0.5 uM after 48 hrs by AnnexinV-FITC/propidium iodide staining-based flow cytometric analysis (reference value: 99.1%); assay type: functional; conditions: PC-3, 48 h, read-out: Activity
PC-3 [22] = assay: Induction of apoptosis in human PC3 cells assessed as early apoptotic cells at 0.5 uM after 48 hrs by AnnexinV-FITC/propidium iodide staining-based flow cytometric analysis (reference value: 0.3%); assay type: functional
PC-3 [23] = assay: Induction of apoptosis in human PC3 cells assessed as late apoptotic cells at 0.5 uM after 48 hrs by AnnexinV-FITC/propidium iodide staining-based flow cytometric analysis (reference value: 0.1%); assay type: functional
PC-3 [24] = assay: Induction of apoptosis in human PC3 cells assessed as necrotic cells at 0.5 uM after 48 hrs by AnnexinV-FITC/propidium iodide staining-based flow cytometric analysis (reference value: 0.5%); assay type: functional
PC-3 [25] = assay: Induction of apoptosis in human PC3 cells assessed as viable cells at 1 uM after 48 hrs by AnnexinV-FITC/propidium iodide staining-based flow cytometric analysis (reference value: 99.1%); assay type: functional; conditions: PC-3, 48 h, read-out: Activity
PC-3 [26] = assay: Induction of apoptosis in human PC3 cells assessed as early apoptotic cells at 1 uM after 48 hrs by AnnexinV-FITC/propidium iodide staining-based flow cytometric analysis (reference value: 0.3%); assay type: functional
PC-3 [27] = assay: Induction of apoptosis in human PC3 cells assessed as late apoptotic cells at 1 uM after 48 hrs by AnnexinV-FITC/propidium iodide staining-based flow cytometric analysis (reference value: 0.1%); assay type: functional
PC-3 [28] = assay: Induction of apoptosis in human PC3 cells assessed as necrotic cells at 1 uM after 48 hrs by AnnexinV-FITC/propidium iodide staining-based flow cytometric analysis (reference value: 0.5%); assay type: functional
PC-3 [29] = assay: Induction of apoptosis in human PC3 cells assessed as viable cells at 2 uM after 48 hrs by AnnexinV-FITC/propidium iodide staining-based flow cytometric analysis (reference value: 99.1%); assay type: functional; conditions: PC-3, 48 h, read-out: Activity
PC-3 [30] = assay: Induction of apoptosis in human PC3 cells assessed as early apoptotic cells at 2 uM after 48 hrs by AnnexinV-FITC/propidium iodide staining-based flow cytometric analysis (reference value: 0.3%); assay type: functional
PC-3 [31] = assay: Induction of apoptosis in human PC3 cells assessed as late apoptotic cells at 2 uM after 48 hrs by AnnexinV-FITC/propidium iodide staining-based flow cytometric analysis (reference value: 0.1%); assay type: functional
PC-3 [32] = assay: Induction of apoptosis in human PC3 cells assessed as necrotic cells at 2 uM after 48 hrs by AnnexinV-FITC/propidium iodide staining-based flow cytometric analysis (reference value: 0.5%); assay type: functional
PC-3 [33] = assay: Induction of apoptosis in human PC3 cells assessed as increase in caspase-9 activation after 48 hrs by Western blot analysis; assay type: functional, cell-based; in short: as §2
PC-3 [34] = assay: Induction of apoptosis in human PC3 cells assessed as increase in caspase-3 activation after 48 hrs by Western blot analysis; assay type: functional, cell-based; in short: as §2
PC-3 [35] = assay: Induction of apoptosis in human PC3 cells assessed as increase in cleaved PARP after 48 hrs by Western blot analysis; assay type: functional, cell-based; in short: as §2
PC-3 [36] = assay: Induction of apoptosis in human PC3 cells after 48 hrs by AnnexinV-FITC/propidium iodide staining-based flow cytometric analysis; assay type: functional, cell-based
PC-3 [37] = assay: Antimigratory activity in human PC3 cells after 24 hrs by transwell assay

Compound: CCOc1cc(-c2cccnc2)cc([C@H]2CC[C@H]3[C@@H]4CC=C5C[C@@H](O)CC[C@]5(C)[C@H]4CC[C@]23C)n1
- IC50 (PC-3 [1]): 1.55 µM
- IC50 (ECa-109 cell line): 5.32 µM
- IC50 (MGC-803): 2.75 µM
- IC50 (GES1): 7.76 µM
- IC50 (LNCaP): 8.48 µM
- inhibition (PC-3 [2]): Active
- Activity (PC-3 [3]): 55.52%
- Activity (PC-3 [4]): 10.92%
- Activity (PC-3 [5]): 33.56%
- Activity (PC-3 [6]): 55.44%
- Activity (PC-3 [7]): 11.09%
- Activity (PC-3 [8]): 33.48%
- Activity (PC-3 [9]): 53.36%
- Activity (PC-3 [10]): 10.87%
- Activity (PC-3 [11]): 35.77%
- Activity (PC-3 [12]): Dose-dependent effect
- Activity (PC-3 [13]): Dose-dependent effect
- Activity (PC-3 [14]): Active
- Activity (PC-3 [15]): Active
- Activity (PC-3 [16]): Active
- Activity (PC-3 [17]): Active
- Activity (PC-3 [18]): Active
- Activity (PC-3 [19]): Active
- Activity (PC-3 [20]): Active
- viability at 0.5 µM (PC-3 [21]): 86.2%
- Activity (PC-3 [22]): 10.7%
- Activity (PC-3 [23]): 2.6%
- Activity (PC-3 [24]): 0.5%
- viability at 1 µM (PC-3 [25]): 76.7%
- Activity (PC-3 [26]): 9.1%
- Activity (PC-3 [27]): 11.7%
- Activity (PC-3 [28]): 2.5%
- viability at 2 µM (PC-3 [29]): 73.3%
- Activity (PC-3 [30]): 7.3%
- Activity (PC-3 [31]): 14.9%
- Activity (PC-3 [32]): 4.6%
- Activity (PC-3 [33]): Dose-dependent effect
- Activity (PC-3 [34]): Dose-dependent effect
- Activity (PC-3 [35]): Dose-dependent effect
- Activity (PC-3 [36]): Dose-dependent effect
- Activity (PC-3 [37]): Dose-dependent effect
